According to PMC5099097 (Antiviral research, 2016):

Tests used:
[1] = test system: HCMV TB40E; experiment: Luciferase assay: peptide reduction of HCMV TB40E-Luc infection of MRC-5 cells; type: cell-based, human cytomegalovirus; details: peptide concentration >200 μM
[2] = test system: HCMV TB40E; experiment: Luciferase assay: TB40E-Luc infection of MRC-5, HFF, ARPE-19 and HAEC cells; type: cell-based, human cytomegalovirus; details: 200 μM peptide added 30 min prior to infection, ARPE-19, HAEC
Outline: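 At 80–85% confluency, cells (MRC-5, HFF, ARPE-19 or HAEC) got 200 μM peptide in 10% FBS/PBS, or vehicle alone, 30 min before HCMV TB40E (luciferase, UL18 promoter) at ~35–50 pfu (~2500–3000 RLU). Inoculum was removed after 60 min at 37 °C. Cells were lysed after 3 days and luminescence read. Uninfected background was subtracted and values normalized to infected untreated cells. Three experiments, three replicates each.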

[3] = design: species or system BALB/c mice; details: mouse, in vivo, iv
[4] = test system: MCMV; details: relative to p5; ref Dogra et al., 2015; Martin et al., 2013; Wall et al., 2011; cited from earlier work
[5] = test system: HCMV T3429 (UL54 mutant); experiment: SEAP assay, recombinant GCV-resistant HCMV T3429 on MRC-5 cells; type: cell-based, human cytomegalovirus; details: Supplemental Table 1 (values not available)
[6] = test system: HCMV T3252 (UL97 mutant); experiment: SEAP assay, recombinant GCV-resistant HCMV T3252 on MRC-5 cells; type: cell-based, human cytomegalovirus; details: Supplemental Table 1 (values not available)
[7] = test system: HCMV TB40E; experiment: GCV and p5RD alone and combined, TB40E-Luc on MRC-5 cells; type: cell-based, human cytomegalovirus; details: 3 μM GCV alone

Molecule	reduction of HCMV infection [1] [%]	reduction of HCMV infection in all cell types [2] [%]	time by which the majority of the peptide was excreted or degraded [3] [h]	time retained at high levels in the spleen, liver and kidneys post injection [3]	blocks MCMV infection more efficiently than p5 (fold) [4] [x]	susceptibility of T3429 to GCV [5]	susceptibility of T3252 to GCV [6]	reduction in HCMV infection [7]
GGGYSRAQRAQARQARQAQRARGARQ [p5R]	≥ 90	> 80	≤ 4	rapidly dehalogenated and/or excreted	2	–	–	–
Nc1nc(O)c2ncn(COC(CO)CO)c2n1 [GCV, ganciclovir]	–	–	–	–	–	resistant to high concentrations	resistant to high concentrations	~ 95%
